Assay results taken from ChEMBL document CHEMBL2062453, “Lead optimization through VLAK protocol: new annelated pyrrolo-pyrimidine derivatives as antitumor agents” (2012).

How the values were obtained:
Format in all cases: functional
EKVX = experiment: Cytotoxicity against human EKVX cells assessed as cell growth at 10 uM after 48 hrs by SRB assay relative to control; conditions: read-out: Activity
Outline: (§1)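 NCI primary screen of about 60 human tumour lines. Cells inoculated and preincubated, then a single test concentration added and cultures incubated 48 h. Result given as percent growth (G%) of treated versus untreated control cells.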

M14 = experiment: Cytotoxicity against human M14 cells assessed as cell growth at 10 uM after 48 hrs by SRB assay relative to control; conditions: M14, 48 h, read-out: Activity; outline: as §1
DU-145 = experiment: Cytotoxicity against human DU145 cells assessed as cell growth at 10 uM after 48 hrs by SRB assay relative to control; conditions: DU-145, 48 h, read-out: Activity; outline: as §1
TK-10 = experiment: Cytotoxicity against human TK10 cells assessed as cell growth at 10 uM after 48 hrs by SRB assay relative to control; conditions: TK-10, 48 h, read-out: Activity
Outline: (§2)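 NCI single-dose primary screen across about 60 human tumour lines. Each line was inoculated and preincubated on microtiter plates, then exposed to one concentration of agent for 48 h. Growth is reported as percent growth (G%) of treated cells versus untreated control cells.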

NCI-H522 = experiment: Cytotoxicity against human NCI-H522 cells assessed as cell growth at 10 uM after 48 hrs by SRB assay relative to control; conditions: NCI-H522, 48 h, read-out: Activity
K562 = experiment: Cytotoxicity against human K562 cells assessed as cell growth at 10 uM after 48 hrs by SRB assay relative to control; conditions: K562, 48 h, read-out: Activity; outline: as §1
BT-549 = experiment: Cytotoxicity against human BT549 cells assessed as cell growth at 10 uM after 48 hrs by SRB assay relative to control; conditions: BT-549, 48 h, read-out: Activity; outline: as §1
SN12C = experiment: Cytotoxicity against human SN12C cells assessed as cell growth at 10 uM after 48 hrs by SRB assay relative to control; conditions: read-out: Activity
UACC-62 = experiment: Cytotoxicity against human UACC62 cells assessed as cell growth at 10 uM after 48 hrs by SRB assay relative to control; conditions: UACC-62, 48 h, read-out: Activity; outline: as §2
MOLT-4 = experiment: Cytotoxicity against human MOLT4 cells assessed as cell growth at 10 uM after 48 hrs by SRB assay relative to control; conditions: MOLT-4, 48 h, read-out: Activity
786-0 = experiment: Cytotoxicity against human 786-0 cells assessed as cell growth at 10 uM after 48 hrs by SRB assay relative to control; conditions: 786-0, 48 h, read-out: Activity; outline: as §1
A549 = experiment: Cytotoxicity against human A549 cells assessed as cell growth at 10 uM after 48 hrs by SRB assay relative to control; conditions: A549, 48 h, read-out: Activity; outline: as §1
SK-MEL-5 = experiment: Cytotoxicity against human SK-MEL-5 cells assessed as cell growth at 10 uM after 48 hrs by SRB assay relative to control; conditions: SK-MEL-5, 48 h, read-out: Activity
NCI-H226 = experiment: Cytotoxicity against human NCI-H226 cells assessed as cell growth at 10 uM after 48 hrs by SRB assay relative to control; conditions: NCI-H226, 48 h, read-out: Activity
Malme-3M = experiment: Cytotoxicity against human MALME-3M cells assessed as cell growth at 10 uM after 48 hrs by SRB assay relative to control; conditions: read-out: Activity; outline: as §1
NCI-H460 = experiment: Cytotoxicity against human NCI-H460 cells assessed as cell growth at 10 uM after 48 hrs by SRB assay relative to control; conditions: NCI-H460, 48 h, read-out: Activity
UACC-257 = experiment: Cytotoxicity against human UACC257 cells assessed as cell growth at 10 uM after 48 hrs by SRB assay relative to control; conditions: UACC-257, 48 h, read-out: Activity; outline: as §2
HCT-15 = experiment: Cytotoxicity against human HCT15 cells assessed as cell growth at 10 uM after 48 hrs by SRB assay relative to control; conditions: HCT-15, 48 h, read-out: Activity; outline: as §1
HOP-62 = experiment: Cytotoxicity against human HOP62 cells assessed as cell growth at 10 uM after 48 hrs by SRB assay relative to control; conditions: HOP-62, 48 h, read-out: Activity; outline: as §1
MDA-MB-468 = experiment: Cytotoxicity against human MDA-MB-468 cells assessed as cell growth at 10 uM after 48 hrs by SRB assay relative to control; conditions: MDA-MB-468, 48 h, read-out: Activity
OVCAR-3 = experiment: Cytotoxicity against human OVCAR3 cells assessed as cell growth at 10 uM after 48 hrs by SRB assay relative to control; conditions: OVCAR-3, 48 h, read-out: Activity
IGROV-1 = experiment: Cytotoxicity against human IGROV1 cells assessed as cell growth at 10 uM after 48 hrs by SRB assay relative to control; conditions: IGROV-1, 48 h, read-out: Activity; outline: as §1
HCT-116 = experiment: Cytotoxicity against human HCT116 cells assessed as cell growth at 10 uM after 48 hrs by SRB assay relative to control; conditions: HCT-116, 48 h, read-out: Activity; outline: as §1
HL-60(TB) = experiment: Cytotoxicity against human HL-60(TB) cells assessed as cell growth at 10 uM after 48 hrs by SRB assay relative to control; conditions: HL-60, 48 h, read-out: Activity
RPMI-8226 = experiment: Cytotoxicity against human RPMI8226 cells assessed as cell growth at 10 uM after 48 hrs by SRB assay relative to control; conditions: RPMI-8226, 48 h, read-out: Activity
MDA-MB-435 = experiment: Cytotoxicity against human MDA-MB-435 cells assessed as cell growth at 10 uM after 48 hrs by SRB assay relative to control; conditions: MDA-MB-435, 48 h, read-out: Activity
RXF 393 = experiment: Cytotoxicity against human RXF393 cells assessed as cell growth at 10 uM after 48 hrs by SRB assay relative to control; conditions: RXF 393, 48 h, read-out: Activity
SNB-75 = experiment: Cytotoxicity against human SNB75 cells assessed as cell growth at 10 uM after 48 hrs by SRB assay relative to control; conditions: SNB-75, 48 h, read-out: Activity
SW-620 = experiment: Cytotoxicity against human SW620 cells assessed as cell growth at 10 uM after 48 hrs by SRB assay relative to control; conditions: SW-620, 48 h, read-out: Activity; outline: as §2
COLO 205 = experiment: Cytotoxicity against human COLO205 cells assessed as cell growth at 10 uM after 48 hrs by SRB assay relative to control; conditions: COLO 205, 48 h, read-out: Activity; outline: as §1
OVCAR-8 = experiment: Cytotoxicity against human OVCAR8 cells assessed as cell growth at 10 uM after 48 hrs by SRB assay relative to control; conditions: OVCAR-8, 48 h, read-out: Activity
NCI-H322M = experiment: Cytotoxicity against human NCI-H322M cells assessed as cell growth at 10 uM after 48 hrs by SRB assay relative to control; conditions: read-out: Activity

Row | Structure (SMILES) | growth at 10 µM (EKVX) | growth at 10 µM (M14) | growth at 10 µM (DU-145) | growth at 10 µM (TK-10) | growth at 10 µM (NCI-H522) | growth at 10 µM (K562) | growth at 10 µM (SN12C) | growth at 10 µM (UACC-62) | growth at 10 µM (MOLT-4) | growth at 10 µM (786-0) | growth at 10 µM (A549) | growth at 10 µM (SK-MEL-5) | growth at 10 µM (NCI-H226) | growth at 10 µM (Malme-3M) | growth at 10 µM (UACC-257) | growth at 10 µM (HCT-15) | growth at 10 µM (HOP-62) | growth at 10 µM (MDA-MB-468) | growth at 10 µM (OVCAR-3) | growth at 10 µM (IGROV-1) | also measured
1 | COC(=O)C(Cc1cnc[nH]1)NC(=O)CCCn1c(C)c(C)c2c1N=C(SC)N1CC(=O)N=C21 (centres undefined) | 95% | 106% | 113% | 111% | 90% | 97% | 107% | 109% | 98% | 104% | 98% | 98% | 111% | 108% | 107% | 105% | 103% | 96% | 121% | 95% | growth at 10 µM (BT-549): 107%; growth at 10 µM (NCI-H460): 99%; growth at 10 µM (HCT-116): 100%; growth at 10 µM (HL-60(TB)): 92%; growth at 10 µM (RPMI-8226): 100%; growth at 10 µM (MDA-MB-435): 102%; growth at 10 µM (RXF 393): 112%; growth at 10 µM (SNB-75): 79%; growth at 10 µM (SW-620): 98%; growth at 10 µM (COLO 205): 118%; growth at 10 µM (OVCAR-8): 103%; growth at 10 µM (NCI-H322M): 105%
2 | CCOC(=O)CCCn1c2c(c(C)c1-c1ccccc1)C1=NC(=O)CN1C(SC)=N2 | 97% | 107% | 109% | 123% | 92% | 90% | 127% | 95% | 77% | 100% | 108% | 78% | 110% | 116% | 113% | 114% | 111% | 87% | 110% | 105% | growth at 10 µM (BT-549): 107%; growth at 10 µM (NCI-H460): 94%; growth at 10 µM (HCT-116): 112%; growth at 10 µM (HL-60(TB)): 90%; growth at 10 µM (RPMI-8226): 81%; growth at 10 µM (MDA-MB-435): 111%; growth at 10 µM (RXF 393): 108%; growth at 10 µM (SNB-75): 80%; growth at 10 µM (SW-620): 110%; growth at 10 µM (COLO 205): 129%; growth at 10 µM (OVCAR-8): 99%; growth at 10 µM (NCI-H322M): 108%
3 | CSC1=Nc2c(c(C)c(-c3ccccc3)n2CCCCl)C2=NC(=O)CN12 | 54% | 31% | 95% | 105% | 56% | 19% | 86% | 37% | 51% | 78% | 74% | 51% | 79% | 83% | 84% | 65% | 64% | 47% | 85% | 48% | growth at 10 µM (BT-549): 61%; growth at 10 µM (HCT-116): 27%; growth at 10 µM (HL-60(TB)): 27%; growth at 10 µM (RPMI-8226): 51%; growth at 10 µM (MDA-MB-435): -31%; growth at 10 µM (RXF 393): 95%; growth at 10 µM (SNB-75): 21%; growth at 10 µM (SW-620): 44%; growth at 10 µM (COLO 205): 79%; growth at 10 µM (OVCAR-8): 88%; growth at 10 µM (NCI-H322M): 82%
4 | CSC1=Nc2c(c(C)c(C)n2CCCC(=O)NCCc2cnc[nH]2)C2=NC(=O)CN12 | 99% | 102% | 149% | 139% | 83% | 100% | 100% | 100% | 97% | 110% | 101% | 101% | 106% | 109% | 114% | 109% | 109% | 89% | 165% | 94% | growth at 10 µM (BT-549): 120%; growth at 10 µM (NCI-H460): 101%; growth at 10 µM (HCT-116): 96%; growth at 10 µM (HL-60(TB)): 100%; growth at 10 µM (RPMI-8226): 87%; growth at 10 µM (MDA-MB-435): 116%; growth at 10 µM (RXF 393): 116%; growth at 10 µM (SNB-75): 78%; growth at 10 µM (SW-620): 104%; growth at 10 µM (COLO 205): 132%; growth at 10 µM (OVCAR-8): 108%; growth at 10 µM (NCI-H322M): 111%
5 | CSC1=Nc2c(c(C)c(-c3ccccc3)n2CCCN2CCN(C)CC2)C2=NC(=O)CN12 | 96% | 100% | 101% | 127% | 85% | 93% | 96% | 87% | 79% | 98% | 90% | 91% | 76% | 125% | 100% | 102% | 89% | 79% | 96% | 92% | growth at 10 µM (NCI-H460): 101%; growth at 10 µM (HCT-116): 93%; growth at 10 µM (HL-60(TB)): 91%; growth at 10 µM (RPMI-8226): 66%; growth at 10 µM (MDA-MB-435): 105%; growth at 10 µM (RXF 393): 106%; growth at 10 µM (SNB-75): 51%; growth at 10 µM (SW-620): 101%; growth at 10 µM (COLO 205): 91%; growth at 10 µM (OVCAR-8): 93%; growth at 10 µM (NCI-H322M): 97%
6 | CSC1=Nc2c(c(C)c(-c3ccccc3)n2CCCN2CCCCC2)C2=NC(=O)CC(C)N12 (centres undefined) | 42% | 60% | 48% | 49% | 36% | 12% | 45% | 54% | 68% | 80% | 32% | 10% | 69% | 57% | 41% | 81% | 82% | -19% | 24% | 23% | growth at 10 µM (NCI-H460): 38%; growth at 10 µM (HCT-116): 43%; growth at 10 µM (HL-60(TB)): -33%; growth at 10 µM (RPMI-8226): -51%; growth at 10 µM (MDA-MB-435): 26%; growth at 10 µM (RXF 393): 56%; growth at 10 µM (SNB-75): 50%; growth at 10 µM (SW-620): 62%; growth at 10 µM (COLO 205): -87%; growth at 10 µM (OVCAR-8): 45%; growth at 10 µM (NCI-H322M): 62%
